In general, Ki refers to the dissociation constant of the complex between target and ligand, obtained from inhibition or displacement. Broadly, the IC50 is the concentration that inhibits the measured activity by half.

From ChEMBL document CHEMBL3108742, “Structurally diverse low molecular weight activators of the mammalian pre-mRNA 3' cleavage reaction” (Bioorg Med Chem, 2014) come the findings set out here.

The test system of test [1] is HeLa. Kind of test: Induction of [alpha-32P]-UTP-labeled Simian virus 40 late pre-mRNA 3' cleavage at 1 mM treated with 3' cleavage factors from human HeLa cell nuclear extract after 2 hrs by PAGE analysis. The class given is cell-based. The following applies: Betapolyomavirus macacae. The method, boiled down: (§1)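 Radiolabeled substrate (1–5 nM) derived from the SV40 late poly(A) signal was incubated with DEAE-sepharose CPSF, CstF and CFm fractions from HeLa nuclear extract. Test agent replaced 50 mM creatine phosphate. Reaction mix contained tRNA, 2 mM EDTA, 2 mM 2′-dATP, 2.5% polyvinyl alcohol and 10 mM HEPES pH 7.9, run at 30 °C for 2 h. Products were Proteinase K-digested, extracted, precipitated and resolved by 6% denaturing PAGE.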

For test [2], the system named is HeLa. The test can be described thus: Induction of [alpha-32P]-UTP-labeled Simian virus 40 late pre-mRNA 3' cleavage at 50 mM treated with 3' cleavage factors from human HeLa cell nuclear extract after 2 hrs by PAGE analysis. The format is cell-based. Conditions: Betapolyomavirus macacae. In a few lines:
(§2)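 Partially purified HeLa nuclear extract cleavage factors (DEAE fractions CPSF, CstF, CFm; ammonium sulfate-concentrated, dialyzed against 20 mM Na-HEPES pH 7.9 buffer) incubated with radiolabeled SV40 late poly(A) signal substrate (1–5 nM). Reaction mix: tRNA 0.1 mg/mL, 2 mM EDTA, 2 mM 2'-dATP, 2.5% polyvinyl alcohol, 10 mM HEPES pH 7.9, 25 mM ammonium sulfate, activator replacing creatine phosphate. Run 2 h at 30 °C; Proteinase K treatment, 6% denaturing gel.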

For test [3], the system named is HeLa. Kind of test: Induction of [alpha-32P]-UTP-labeled Simian virus 40 late pre-mRNA 3' cleavage at 25 to 200 uM treated with 3' cleavage factors from human HeLa cell nuclear extract after 2 hrs by PAGE analysis. The class given is cell-based. Conditions: Betapolyomavirus macacae. In a few lines:
as §1

Test [4] concerns HeLa. The test can be described thus: Induction of [alpha-32P]-UTP-labeled Simian virus 40 late pre-mRNA 3' cleavage treated with 3' cleavage factors from human HeLa cell nuclear extract after 2 hrs by PAGE analysis. Conditions: Betapolyomavirus macacae. The class given is cell-based. In a few lines: as §2
Test [5] concerns HeLa. The test can be described thus: Induction of [alpha-32P]-UTP-labeled Simian virus 40 late pre-mRNA 3' cleavage at 200 nM treated with 3' cleavage factors from human HeLa cell nuclear extract after 2 hrs by PAGE analysis in presence of calf intestinal alkaline phosphatase. The format is cell-based. The following applies: Betapolyomavirus macacae.
In test [6] the target is T1, Protein phosphatase 1D (Homo sapiens, UniProt O15297).
T1 sequence (O15297 whole entry): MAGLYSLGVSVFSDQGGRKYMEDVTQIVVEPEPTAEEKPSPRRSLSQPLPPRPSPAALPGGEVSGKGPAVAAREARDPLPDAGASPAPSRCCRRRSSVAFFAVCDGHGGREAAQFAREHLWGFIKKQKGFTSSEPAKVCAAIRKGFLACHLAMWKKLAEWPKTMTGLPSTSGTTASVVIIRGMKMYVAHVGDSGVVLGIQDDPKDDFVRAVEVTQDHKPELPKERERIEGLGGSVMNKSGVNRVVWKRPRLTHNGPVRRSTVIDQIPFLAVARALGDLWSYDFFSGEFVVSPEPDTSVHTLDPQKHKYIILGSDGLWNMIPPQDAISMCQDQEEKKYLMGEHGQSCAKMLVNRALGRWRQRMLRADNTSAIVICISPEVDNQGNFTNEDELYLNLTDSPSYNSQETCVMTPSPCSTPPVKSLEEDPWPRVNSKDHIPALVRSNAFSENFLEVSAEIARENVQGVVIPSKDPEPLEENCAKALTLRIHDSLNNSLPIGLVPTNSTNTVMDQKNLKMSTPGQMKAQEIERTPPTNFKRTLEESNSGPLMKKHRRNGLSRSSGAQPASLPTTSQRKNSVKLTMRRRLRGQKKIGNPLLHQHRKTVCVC
The test can be described thus: Inhibition of N-terminal His-tagged human PPM1D (1 to 420) assessed as phosphoric acid release after 30 mins.

For test [7], the system named is HeLa. The test can be described thus: Induction of [alpha-32P]-UTP-labeled Simian virus 40 late pre-mRNA 3' cleavage at 200 nM treated with 3' cleavage factors from human HeLa cell nuclear extract after 2 hrs by PAGE analysis. The format is cell-based. The following applies: Betapolyomavirus macacae. In a few lines:
as §1

In test [8] the test system is HeLa. Kind of test: Induction of [alpha-32P]-UTP-labeled Simian virus 40 late pre-mRNA 3' cleavage at 200 nM treated with 3' cleavage factors from human HeLa cell nuclear extract after 2 hrs by PAGE analysis in presence of protein tyrosine phosphatase. The format is cell-based. Conditions: Betapolyomavirus macacae.
Test [9] is described as follows: Inhibition of ABI1 (unknown origin).
Test [10] relates to HeLa. Kind of test: Induction of [alpha-32P]-UTP-labeled Simian virus 40 late pre-mRNA 3' cleavage at >= 100 uM treated with 3' cleavage factors from human HeLa cell nuclear extract after 2 hrs by PAGE analysis relative to control. The following applies: Betapolyomavirus macacae. The format is cell-based. In a few lines:
as §1

The nature of test [11]: Inhibition of ABI2 (unknown origin) at 3 uM relative to control. Set-up: scale not given: the % may be the effect or the level left.
A short description of test [12]: Inhibition of ABI2 (unknown origin).

SMILES strings stand for the structures. Calls of active or inactive are those of the source. The rule behind the calls is not given here.

In the case of `N[C@@H](COP(=O)(O)O)C(=O)O`, in test [1], the outcome was inactive.

As for `CN(CC(=O)O)C(=N)NP(=O)(O)O`, the outcome in [2] was Active. With `N=C(N)NCCC[C@H](N)C(=O)Nc1ccc2ccccc2c1`, the outcome in [3] was Active. With `N=C(N)NCCC[C@H](N)C(=O)Nc1ccccc1`, the result in test [1] was inactive.

`CN(C)CCOP(=O)(O)O`: the outcome in test [4] was inactive. As for `C[N+](C)(C)CCCOP(=O)(O)O`, the result in test [4] was inactive. `CC[C@H](C)[C@@H]1NC(=O)[C@H](Cc2ccc(OP(=O)(O)O)cc2)NC(=O)[C@H](CC(=O)O)NC(=O)[C@H](CCC(=O)O)N[C@H](C(N)=O)CSCC(=O)[C@H](Cc2ccccc2)NC(=O)[C@H](COP(=O)(O)O)NC1=O`: the outcome in test [5] was inactive. In test [6], the Ki stood at 150 nM. The outcome in test [7] and in test [8] was Active. In the case of `CC1=CC(=O)CC(C)(C)[C@@]1(O)/C=C/C(C)=C\C(=O)O` [(+)-ABSCISIC ACID], the values for the IC50 in [9] and in test [12] were 60 nM and 70 nM, respectively. Moreover, the Activity in test [10] came out at 10%; in [11], 15%.

For `N=C(N)NCCC[C@H](N)C(=O)Nc1cccc2ccccc12`, in test [1], the result was inactive. Same read-out and setting: next, `N=C(N)NCCC[C@H](N)C(=O)Nc1cnc2ccccc2c1`: “inactive”.

As to `CNCCOP(=O)(O)O`, the result in [4] was inactive. As for `CC(=O)N[C@@H](CCCC[N+](C)(C)C)C(=O)N[C@@H](COP(=O)([O-])O)C(=O)O`, the result in [1] was Active.

As to `C[N+](C)(C)CCOP(=O)(O)O`, the result in test [1] was inactive. As for `N=C(N)NCCC[C@@H](C(=O)Nc1ccc2ccccc2c1)N1CCOCC1`, in test [3], the outcome was Active. Turning to `CCNC(=N)NCCC[C@H](N)C(=O)Nc1cccc2ccccc12`, in test [1], the outcome was inactive.
